Only some compounds are listed: those with a hit (about 3.6% of all), similar ones and a draw of the others.
Hsp70 act = Hsp70 transcriptional activation, primary screen. HeLa Hsp70 promoter luciferase reporter, luminescence; scaled: vehicle 0, proteasome-inhibitor control 100%. AID 1203. activation, % at 10 µM. 0.04% of 200,000 active;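 active = activation above the mean across all tested compounds plus 3 SD, cutoff set per campaign, cut at about 5.5% in these data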;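 note: 100% = MG132 at 30 µM as the positive control and 0% = DMSO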
PERK inhibitor = inhibitors of human PERK kinase; Q9NZJ5; AID 1416; CHO PERK-DD fusion, SEAP luminescence translation reporter; inhibition, % at 5.6 µM; 0.17% of 220,000 active;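 active = inhibition above the mean inhibition of all tested compounds plus 3 SD, set separately per screening campaign, cut at about 2.9% in these data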;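 note: PERK kinase domain activated by AP20187 dimerizer at 100 nM; 0% = DMSO with dimerizer and 100% = rapamycin at 8.4 µM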
STAT3 act = activators of IL-6 induced STAT3 signaling. AID 871. U3A cells, IL-6 STAT3-luciferase reporter, luminescence; 100% = signal with IL-6 EC80 alone. 0.91% of 190,000 active. activation (% of control), % at 5.6 µM;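 active = activation above the screen-wide mean of compound activation plus 3 SD, cut at about 130% in these data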;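 note: 0% = background luminescence of wells with medium and substrate only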
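Test system: Human STAT1-deficient U3A cells with stable STAT3-luciferase reporter | Also added: Interleukin-6, 33 ng/mL | Timing: Compound pre-incubation 1 h before IL-6, then 6 h stimulation at 37 °C | Technique: Luciferase reporter luminescence | Read-out: Percent of IL-6-only median luminescence | Benchmarks: IL-6-only wells as 100% reference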
HSF1 inhib = HSF1 inhibition; AID 2098; NIH3T3-HGL HSE-luciferase, MG132-induced, luminescence 8 h; stronger effect = lower value; 0.77% of 300,000 active; activity change, negative = inhibition, % at 7.5 µM (by protocol);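 active = more than half of replicate wells show activity change below -50%, luminescence cut by over half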;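 note: luciferase reports HSF-1 transcriptional activity via heat shock element; 0% = median of DMSO wells and -100% = zero luminescence signal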
AHR act = activates the human aryl hydrocarbon receptor | P35869 | AHR-responsive luciferase reporter cells, luminescence | activation, % at 5 µM | 2.5% of 320,000 active | AID 2796; in the data active = activation above about 47%;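 note: 0% = vehicle wells and 100% = reference agonist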
Target sequence (P35869 whole entry, looked up): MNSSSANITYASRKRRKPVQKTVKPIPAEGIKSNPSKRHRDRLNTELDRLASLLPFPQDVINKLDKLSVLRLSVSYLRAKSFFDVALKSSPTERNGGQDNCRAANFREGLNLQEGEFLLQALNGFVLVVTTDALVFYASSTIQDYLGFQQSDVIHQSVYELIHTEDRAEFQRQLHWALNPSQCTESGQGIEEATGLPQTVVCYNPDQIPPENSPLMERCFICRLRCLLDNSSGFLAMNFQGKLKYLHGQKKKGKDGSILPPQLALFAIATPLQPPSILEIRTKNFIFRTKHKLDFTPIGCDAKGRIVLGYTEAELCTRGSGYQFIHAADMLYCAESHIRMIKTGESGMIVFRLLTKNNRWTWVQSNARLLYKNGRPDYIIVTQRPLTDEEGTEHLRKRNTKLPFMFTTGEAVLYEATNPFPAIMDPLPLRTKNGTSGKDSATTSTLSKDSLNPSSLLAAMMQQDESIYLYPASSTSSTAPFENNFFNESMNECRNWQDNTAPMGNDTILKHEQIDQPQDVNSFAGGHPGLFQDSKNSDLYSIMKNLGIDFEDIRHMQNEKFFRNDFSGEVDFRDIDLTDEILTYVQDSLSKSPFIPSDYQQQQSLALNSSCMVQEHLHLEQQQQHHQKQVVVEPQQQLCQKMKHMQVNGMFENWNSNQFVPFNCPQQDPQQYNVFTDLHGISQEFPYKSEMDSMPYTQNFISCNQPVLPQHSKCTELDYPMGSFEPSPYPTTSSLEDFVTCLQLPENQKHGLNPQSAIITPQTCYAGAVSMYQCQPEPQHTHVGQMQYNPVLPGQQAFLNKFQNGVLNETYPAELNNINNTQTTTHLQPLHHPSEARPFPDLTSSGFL
PolyA inhibitor = yeast polyadenylation inhibition; AID 1875; 0.02% of 300,000 active; S. cerevisiae SKY197-pL101 polyadenylation reporter, beta-gal luminescence; efflux-impaired pdr1/pdr3 knockout yeast; score 100 = 6 SD above DMSO; activity score, % at 12 µM;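 active = lowest replicate activity score at least 50, where 100 means six control SD above control mean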;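 note: yeast exposed to compound for 9 h at 30 °C; higher score means more reporter readthrough which indicates perturbed polyadenylation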
Active calls of the source: *.

Screening O=C1c2ccccc2S(=O)(=O)N1CC1CC(c2ccc(Cl)cc2)=NO1 (configuration not stated) returned Hsp70 act 0, PERK inhibitor 0, STAT3 act 100, HSF1 inhib 66, AHR act 49* and PolyA inhibitor 0.
For CC(C)(C)OC(=O)N[C@@H](C(=O)OC(C)(C)C)c1ccc2c(c1)OCO2 the results were AHR act 0.
O=C(Cc1csc(Nc2nc(=S)[nH]c3ccccc23)n1)NCc1cccc(Cl)c1 was read as Hsp70 act 0, PERK inhibitor 1, STAT3 act 122 and AHR act 34.
For CCOC(=O)N1CCN(S(=O)(=O)N2CCCC(C(=O)NCCCN3CCCCC3CC)C2)CC1 (configuration not stated) the results were HSF1 inhib -8, AHR act -1 and PolyA inhibitor 8.
`Cc1ccc2nc(-c3ccccc3NC(=O)CCC(=O)O)c(=O)[nH]c2c1` gave HSF1 inhib -74* and PolyA inhibitor -6.
Screening NC(=O)c1c(NC(=O)c2ccc(F)cc2Cl)sc2c1CCC2 returned HSF1 inhib -18, AHR act 56* and PolyA inhibitor -3.
COc1ccc(OC)c(/C=N/NC(=O)CCc2n[nH]c(=O)[nH]c2=O)c1 was read as Hsp70 act 0, PERK inhibitor 1, STAT3 act 105, HSF1 inhib 0, AHR act 60* and PolyA inhibitor 6.
CCC(C)/C(C)=N/NC(=O)c1ccccc1OCCOc1ccccc1 (configuration not stated) was read as Hsp70 act 0, PERK inhibitor 2, STAT3 act 108, HSF1 inhib 7, AHR act 79* and PolyA inhibitor 9.
For Cc1ccnc(NS(=O)(=O)c2ccc(NC(=O)COc3ccccc3)cc2)n1 the results were Hsp70 act -1, PERK inhibitor 0, STAT3 act 101, HSF1 inhib -88*, AHR act 0 and PolyA inhibitor 4.
`O=C(Nc1ccc2nc(-c3cccnc3)[nH]c2c1)c1ccccc1F` gave Hsp70 act 0, PERK inhibitor 0, STAT3 act 75, HSF1 inhib -63*, AHR act -19 and PolyA inhibitor -3.
For COc1cccc(C(=O)Nc2nnc(-c3ccccc3)s2)c1OC the results were HSF1 inhib 26, AHR act 6 and PolyA inhibitor 13.
Screening CCOC(=O)c1nn(-c2ccc(C)c(C)c2)c(=O)c(C#N)c1C returned HSF1 inhib 1, AHR act 1 and PolyA inhibitor 8.
`COc1cc(NC(=O)CSc2nc(C)cs2)cc(OC)c1` gave Hsp70 act 0, PERK inhibitor -1, STAT3 act 95, HSF1 inhib -81*, AHR act 0 and PolyA inhibitor 9.
For Cc1ccc(S(=O)(=O)N2CCCOC2CNC(=O)C(=O)NC2CCCCC2)cc1 (configuration not stated) the results were Hsp70 act 0, PERK inhibitor 0, STAT3 act 98, HSF1 inhib 3, AHR act 0 and PolyA inhibitor -7.
`Oc1ccccc1-n1c(-c2ccccc2)ccc1-c1ccccc1` gave PERK inhibitor 0, HSF1 inhib 1, AHR act 51* and PolyA inhibitor -14.
O=Cc1coc2c(ccc3ccccc32)c1=O was read as HSF1 inhib 4, AHR act 11 and PolyA inhibitor -33.
For COCCn1c(SCC(=O)Nc2ccc(NC(C)=O)cc2)nc2c([nH]c3ccccc32)c1=O the results were HSF1 inhib -5, AHR act 74* and PolyA inhibitor 4.
`CCc1ccc(C(=O)C(C)OC(=O)c2cccc(S(=O)(=O)N3CCOCC3)c2)cc1` (configuration not stated) gave HSF1 inhib 21, AHR act 2 and PolyA inhibitor -16.
`O=C1c2ccccc2C(Nc2ccccc2)N1c1ccc(Cl)cn1` (configuration not stated) gave Hsp70 act 0, PERK inhibitor 1 and STAT3 act 93.
For c1ccc(-c2nn[nH]n2)nc1 the results were PERK inhibitor 2, HSF1 inhib -59*, AHR act 6 and PolyA inhibitor 14.
